Reference: ChEMBL document CHEMBL4138055, “Determination and reduction of translocator protein (TSPO) ligand rs6971 discrimination” (Medchemcomm, 2017)

How the values were obtained:
Homo sapiens = organism: Homo sapiens; assay: Selectivity ratio of Ki for human TSPO A147T mutant to Ki for human wild type TSPO
Translocator protein [1] = target: T1, Translocator protein (Homo sapiens, UniProt P30536); assay: Displacement of [3H]PK11195 from human wild type TSPO expressed in HEK293T cell membranes after 90 mins by scintillation counting method
T1 sequence (P30536 whole entry): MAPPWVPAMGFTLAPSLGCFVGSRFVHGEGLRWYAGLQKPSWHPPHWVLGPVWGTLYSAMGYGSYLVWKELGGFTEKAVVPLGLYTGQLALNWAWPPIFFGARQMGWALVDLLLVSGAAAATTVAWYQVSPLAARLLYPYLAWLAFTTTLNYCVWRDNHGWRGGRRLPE

HEK-293T [2] = assay: Cytotoxicity against HEK293T cells expressing human wild type TSPO assessed as decrease in cell viability after 48 hrs by CellTiter blue assay; assay type: functional, cell-based
Method in brief: (§1)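 Stable TSPO WT or A147T 293T cells at 8.75 × 10³ cells/well on poly-L-lysine-coated plates, exposed next day to vehicle or compound (1–100 μM) for 48 h. CellTiter Blue (resazurin to resorufin) added for 4 h at 37 °C, fluorescence read at Ex560/Em590 nm.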

HEK-293T [3] = assay: Cytotoxicity against HEK293T cells expressing human TSPO A147T mutant assessed as decrease in cell viability after 48 hrs by CellTiter blue assay; assay type: functional, cell-based; method in brief: as §1
HEK-293T [4] = assay: Antiproliferative activity against HEK293T cells expressing human wild type TSPO after 48 hrs by BrdU incorporation assay; assay type: functional, cell-based
Method in brief: (§2)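 293T cells stably expressing human TSPO WT or A147T (lentiviral, puromycin-selected) seeded at 8.75 × 10³ cells/well on poly-L-lysine-coated plates, treated next day with vehicle or compound (1–100 μM) for 48 h. BrdU added for 4 h at 37 °C, incorporation detected by ELISA, absorbance read at 450 nm.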

HEK-293T [5] = assay: Antiproliferative activity against HEK293T cells expressing human TSPO A147T mutant after 48 hrs by BrdU incorporation assay; assay type: functional, cell-based; method in brief: as §2
[6] = Selectivity ratio of IC50 for HEK293T cells expressing human TSPO A147T mutant assessed as decrease in cell viability to IC50 for HEK293T cells expressing human wild type TSPO assessed as decrease in cell viability; assay type: functional
Translocator protein [7] = target: T1, Translocator protein; assay: Ratio of Ki for displacement of [3H]PK11195 from human brain TSPO isolated from low affinity binder patient to Ki for [3H]PK11195 from human brain TSPO isolated from high affinity binder patient
[8] = Selectivity ratio of IC50 for HEK293T cells expressing human TSPO A147T mutant assessed as decrease in cell proliferation to IC50 for HEK293T cells expressing human wild type TSPO assessed as decrease in cell proliferation; assay type: functional

Compound	Ratio Ki (Homo sapiens)	Ki (Translocator protein [1])	IC50 (HEK-293T [2])	IC50 (HEK-293T [3])	IC50 (HEK-293T [4])	IC50 (HEK-293T [5])	Ratio IC50 [6]	Ratio Ki (Translocator protein [7])	Ratio IC50 [8]
CCN(CC)C(=O)Cn1c2ccccc2c2ccccc21	5.9	0.0301 µM	–	–	–	–	–	–	–
CCN(CC)C(=O)Cn1c2ccccc2c2cc(Br)ccc21	5.1	0.0315 µM	–	–	–	–	–	–	–
CCN(Cc1ccccc1)C(=O)Cn1c2ccccc2c2cc(Br)ccc21	–	0.0543 µM	–	–	–	–	–	–	–
CCC(C)N(C)C(=O)c1cc2ccccc2c(-c2ccccc2Cl)n1 (centres undefined) [PK-11195]	–	–	67.4 µM	69.2 µM	> 100 µM	> 100 µM	–	–	–
CCN(CC)C(=O)Cn1c2ccccc2c2cc(-c3ccccc3OC)ccc21	5.4	0.0254 µM	–	–	–	–	–	–	–
CCN(CC)C(=O)Cc1c(-c2ccc(OC)cc2)nn2c(C)cc(C)nc12	–	–	> 100 µM	> 100 µM	> 100 µM	> 100 µM	–	–	–
CCN(Cc1ccccc1)C(=O)Cn1c(=O)n(C)c2cnc(-c3ccccc3)nc21	4.9	0.0064 µM	29.5 µM	26.2 µM	> 100 µM	> 100 µM	0.9	12.6	–
CCN(CC)C(=O)Cn1c2ccccc2c2cc(-c3ccccc3)ccc21	5.1	0.0316 µM	23.7 µM	22.9 µM	50.5 µM	47.1 µM	1	–	0.9
CCN(CC)C(=O)Cn1c2ccccc2c2cc(-c3ccc(OC)cc3)ccc21	3.2	0.0289 µM	–	–	–	–	–	–	–
CCN(Cc1ccccc1)C(=O)Cn1c2ccccc2c2ccccc21	5	0.0916 µM	> 100 µM	> 100 µM	> 100 µM	> 100 µM	–	–	–
